Laboratory results as given in ChEMBL document CHEMBL1126259, “omega-[(4-Phenyl-2-quinolyl)oxy]alkanoic acid derivatives: a new family of potent LTB4 antagonists” (J Med Chem, 1992).

Columns and labels:
[1] = system: Leukotriene B4 receptor 1 (Cavia porcellus); assay: Inhibition of [3H]LTB4 binding to Leukotriene B4 receptor in the guinea pig spleen membranes at a dose of 10 uM; settings: Membrane
[2] = target: Leukotriene B4 receptor 1 (Homo sapiens, UniProt Q15722); assay: Inhibition of [3H]LTB4 binding to Leukotriene B4 receptor in the human polymorphonuclear leukocytes
Summary of the method: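 Human blood PMNs were isolated by dextran T500 sedimentation, Ficoll-Hypaque centrifugation and hypotonic lysis. Cells were suspended in Hanks' solution with 5 mmol/L HEPES and 1 g/L ovalbumin, then incubated on ice for 15 min with 0.5 nmol/L [3H]LTB4 and competitor. Samples were filtered on GF/C, washed and counted. Nonspecific binding was defined with 1000-fold unlabeled LTB4. IC50 was read graphically; mean of three replicates.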

Leukotriene B4 receptor 1, sequence (Q15722 whole entry): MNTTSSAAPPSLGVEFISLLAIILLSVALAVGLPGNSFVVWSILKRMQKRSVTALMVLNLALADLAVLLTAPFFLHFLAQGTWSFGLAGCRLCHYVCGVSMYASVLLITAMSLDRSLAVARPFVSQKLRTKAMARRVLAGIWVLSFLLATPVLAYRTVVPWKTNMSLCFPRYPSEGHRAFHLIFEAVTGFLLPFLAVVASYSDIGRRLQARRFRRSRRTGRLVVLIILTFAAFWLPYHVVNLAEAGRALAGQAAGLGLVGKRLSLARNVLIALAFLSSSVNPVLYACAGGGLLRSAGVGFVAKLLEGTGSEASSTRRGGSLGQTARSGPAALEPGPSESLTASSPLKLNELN

Compound	inhibition [1]	IC50 [2]
O=C(O)CCCCCCc1cc(-c2ccccc2)c2ccccc2n1	34%	
CC(=O)Nc1ccc(-c2cc(OCCCCC(C)(C)C(=O)O)nc3ccccc23)cc1	23%	
CC(C)(CCCCOc1cc(-c2ccc(N)cc2)c2ccccc2n1)C(=O)O		250 nM
O=C(O)CCCCOc1cc(-c2ccccc2)c2ccccc2n1	0%	
OCCCCCCOc1cc(-c2ccccc2)c2ccccc2n1	14%	
CC(C)(CCCCOc1cc(-c2ccccc2)c2ccccc2n1)C(=O)O		4000 nM
CC(C)(CCCCOc1cc(-c2ccc(Cl)cc2)c2ccccc2n1)c1nnn[nH]1		50 nM
Cc1ccc(-c2cc(OCCCCC(C)(C)C(=O)O)nc3ccccc23)cc1		100 nM
COc1ccc(/C=C/CCCCOc2ccc(C(=O)c3cccc(C(=O)O)c3)cc2CCC(=O)O)cc1		3.5 nM
O=C(O)CCCC/C=C/c1cc(-c2ccccc2)c2ccccc2n1	27%	
COc1ccccc1-c1cc(OCCCCC(C)(C)C(=O)O)nc2ccccc12	36%	
CC(C)(CCCCNc1cc(-c2ccccc2)c2ccccc2n1)C(=O)O	0%	
CC(C)(CCCCSc1cc(-c2ccccc2)c2ccccc2n1)C(=O)O	33%	
O=C(O)CCCCCOc1cc(-c2ccc(Cl)cc2)c2ccccc2n1		150 nM
O=C(CCCCCOc1cc(-c2ccccc2)c2ccccc2n1)N1CCCC1	12%	
